Published values gathered from unrelated publications.
Lines come from different studies, so protocols differ.
SLC18A2: Synaptic vesicular amine transporter (SLC18A2, Homo sapiens, UniProt Q05940)
CA1: Carbonic anhydrase 1 (CA1, Homo sapiens, UniProt P00915)
LATS1: Serine/threonine-protein kinase LATS1 (LATS1, Homo sapiens, UniProt O95835)
gag-pol reverse transcriptase: Gag-Pol polyprotein, reverse transcriptase (gag-pol, Human immunodeficiency virus 1, UniProt P03366)
CA2: Carbonic anhydrase 2 (CA2, Homo sapiens, UniProt P00918)
CYP2C19: Cytochrome P450 2C19 (CYP2C19, Homo sapiens, UniProt P33261)
ACKR3: Atypical chemokine receptor 3 (ACKR3, Homo sapiens, UniProt P25106)
ERBB2: Receptor tyrosine-protein kinase erbB-2 (ERBB2, Homo sapiens, UniProt P04626)
UGT1A4: UDP-glucuronosyltransferase 1A4 (UGT1A4, Homo sapiens, UniProt P22310)

For `NC(=O)c1nnn(Cc2cc(Cl)c(C(=O)c3ccc(Cl)cc3)c(Cl)c2)c1N`, the IC50 was 1.09 µM (Delta-type opioid receptor (OPRD1, Homo sapiens, UniProt P41143); cAMP, antagonist).
The IC50 of `COc1cc2c(cc1OC)[C@H]1C[C@@H](OC(=O)[C@@H](N)C(C)C)[C@H](CC(C)C)CN1CC2` is reported as 0.53 µM (SLC18A2; transporter uptake, inhibitor, radiometric; cell membranes).
With `CC[C@H]1OC(=O)[C@H](C)[C@@H](O[C@H]2C[C@@](C)(OC)[C@@H](O)[C@H](C)O2)[C@H](C)[C@@H](O[C@@H]2O[C@H](C)C[C@H](N(C)C)[C@H]2O)[C@](C)(O)C[C@@H](C)CN(C)[C@H](C)[C@@H](O)[C@]1(C)O` the IC50 was 15 µM (CA1; enzyme activity, inhibitor, absorbance; pH 7.4).
`Cc1cc(-c2ccnc3[nH]cc(F)c23)ccc1[C@@]1(O)[C@H](C)CNC[C@@H]1C` has an IC50 of 0.078 µM (LATS1; target engagement in cells, BRET).
The IC50 of `CCOC(=O)c1c(NCCO)c2c([nH]c1=O)CCC2` is reported as > 100 µM (gag-pol reverse transcriptase; enzyme activity, inhibitor).
For `COc1ccnc(C[S+]([O-])c2nc3ccc(OC(F)F)cc3[nH]2)c1OC` (stereo not shown), the IC50 was 13.8 µM (CA2; enzyme activity, inhibitor, absorbance; pH 7.4).
With `CN1CCC(CNc2ccc3ncc(-c4cccc(OC(F)(F)F)c4)n3n2)CC1` the IC50 was 3.48 µM (5-hydroxytryptamine receptor 3A (HTR3A, Homo sapiens, UniProt P46098); ion current).
For `CC1=C(/C=C/C(C)=C/C=C/C(C)=C\C(=O)O)C(C)(C)CCC1`, the IC50 was 8.47 µM (CA1; enzyme activity, inhibitor, absorbance; pH 7.4).
With `Cc1ccc(OCC(=O)N[C@@H](Cc2c[nH]c3ccccc23)C(=O)OC(C)C)cc1` the IC50 was 31.5 µM (CYP2C19; enzyme activity, inhibitor; human, liver microsomes; 30 min).
The IC50 of `C[C@@H]1CNC[C@H](C)[C@@]1(O)c1ccc(-c2ccnc3[nH]cc(F)c23)cc1` is reported as 0.518 µM (LATS1; target engagement in cells, BRET).
`CC(C)(C)NC(=O)C1CCN(Cc2cccc(/N=N/c3cccc(F)c3)c2)CC1` has an IC50 of 2 µM (ACKR3; ligand displacement, BRET).
`COc1c(Cl)cccc1Nc1c(-c2ccncc2OC[C@@H]2COCCO2)[nH]c2c1C(=O)NCC2` has an IC50 of < 0.0005 µM (ERBB2; enzyme activity, inhibitor, TR-FRET).
With `C[C@H]1c2cccc(O)c2C(=O)C2=C(O)[C@]3(O)C(=O)C(C(N)=O)=C(O)[C@@H](N(C)C)[C@@H]3[C@@H](O)[C@@H]21` the IC50 was 12.6 µM (CA1; enzyme activity, inhibitor, absorbance; pH 7.4).
For `CCOC(=O)c1c(NC(CC)CO)c2c([nH]c1=O)CCC2` (stereo not shown), the IC50 was > 100 µM (gag-pol reverse transcriptase; enzyme activity, inhibitor).
`CC(C)(C)NC(=O)C1CCN(Cc2cccc(/N=N/c3ccccc3)c2)CC1` gave an IC50 of 1 µM (ACKR3; ligand displacement, BRET).
For `O=C(O[C@H]1CN2CCC1CC2)N1CCc2ccccc2[C@@H]1c1ccccc1`, the IC50 was 5.7 µM (SLC18A2; transporter uptake, inhibitor).
For `Clc1ccc(C2(c3ccc(-c4cn[nH]c4)cc3)CCNCC2)cc1`, the IC50 was 8.87 µM (LATS1; target engagement in cells, BRET).
The IC50 of `CCOC(=O)c1c(NC)c2c([nH]c1=O)CCC2` is reported as > 100 µM (gag-pol reverse transcriptase; enzyme activity, inhibitor).
For `O=C1/C(=C/c2ccc3ccccc3c2O)NC(=S)N1c1ccccc1`, the IC50 was 0.197 µM (ERBB2; enzyme activity, inhibitor, ELISA).
`OC1(c2ccc(-c3ccnc4[nH]cc(F)c34)cc2)CCCNCC1` (stereo not shown) has an IC50 of 0.017 µM (LATS1; enzyme activity, inhibitor, radiometric).
`CNCCC(Oc1ccc(C(F)(F)F)cc1)c1ccccc1` (stereo not shown) has an IC50 of 2.75 µM (SLC18A2; transporter uptake, inhibitor).
For `CCCCCNc1c2c([nH]c(=O)c1C(=O)OCC)CCC2`, the IC50 was > 100 µM (gag-pol reverse transcriptase; enzyme activity, inhibitor).
`C=C(C)[C@@H]1CC[C@]2(C(=O)O)CC[C@]3(C)[C@H](CC[C@@H]4[C@@]5(C)CC[C@H](O)C(C)(C)[C@@H]5CC[C@]43C)[C@@H]12` has an IC50 of 4.21 µM (UGT1A4; enzyme activity, inhibitor; human, liver microsomes).
`CCOCCn1c(C2CCN(CCc3ccc(C(C)(C)C(=O)O)cc3)CC2)nc2ccccc21` gave an IC50 of 13.4 µM (CA2; enzyme activity, inhibitor, absorbance; pH 7.4).
With `Cc1cc(-c2ccnc3[nH]cc(F)c23)cc(F)c1[C@@]1(O)[C@H](C)CN(C2COC2)C[C@@H]1C` the IC50 was 0.0059 µM (LATS1; enzyme activity, inhibitor, radiometric).
`C/C=C/CNc1c2c([nH]c(=O)c1C(=O)OCC)CCC2` gave an IC50 of > 100 µM (gag-pol reverse transcriptase; enzyme activity, inhibitor).
The IC50 of `OCCN1CCN(CCCN2c3ccccc3Sc3ccc(C(F)(F)F)cc32)CC1` is reported as 2.34 µM (SLC18A2; transporter uptake, inhibitor).
`CN(C)C(=O)c1cc2cnc(Nc3ccc(-c4ccc5c(=O)cc(N6CCOCC6)oc5c4)cc3)nc2n1C1CCCC1` has an IC50 of 0.023 µM (CYP2C19; enzyme activity, inhibitor, fluorescence; pH 8).
`CNC(=O)c1ccccc1Sc1ccc2c(/C=C/c3ccccn3)n[nH]c2c1` has an IC50 of 8.2 µM (SLC18A2; transporter uptake, inhibitor).
With `CCOC(=O)c1c(NCCCCN)c2c([nH]c1=O)CCC2` the IC50 was > 100 µM (gag-pol reverse transcriptase; enzyme activity, inhibitor).
The IC50 of `Fc1c[nH]c2nccc(-c3ccc(C4CCNCC4)cc3)c12` is reported as 0.0088 µM (LATS1; enzyme activity, inhibitor, radiometric).
The IC50 of `NC(=O)N1c2ccccc2C=Cc2ccccc21` is reported as > 300 µM (Sodium channel protein type 2 subunit alpha (SCN2A, Homo sapiens, UniProt Q99250); ion current, inhibitor, patch clamp).
With `OCc1ccc(-c2nn(Cc3ccccc3)c3ccccc23)o1` the IC50 was 3.3 µM (CYP2C19; enzyme activity, inhibitor; human, liver microsomes).
`Cc1ccc(C(=O)Nc2ccc(CN3CCN(C)CC3)c(C(F)(F)F)c2)cc1C#Cc1cnc2cccnn12` gave an IC50 of 0.7 µM (SLC18A2; transporter uptake, inhibitor, radiometric; cell membranes).
For `COc1cc(C)c(/C=C/C(C)=C/C=C/C(C)=C/C(=O)O)c(C)c1C`, the IC50 was 11.3 µM (CA1; enzyme activity, inhibitor, absorbance; pH 7.4).
`C[C@@H]1CC[C@@]2(OC1)O[C@H]1C[C@H]3[C@@H]4CC[C@H]5C[C@@H](O)CC[C@]5(C)[C@H]4CC(=O)[C@]3(C)[C@H]1[C@@H]2C` has an IC50 of 2.3 µM (UGT1A4; enzyme activity, inhibitor).
With `CCOC(=O)c1c(NCCCN)c2c([nH]c1=O)CCC2` the IC50 was > 100 µM (gag-pol reverse transcriptase; enzyme activity, inhibitor).
For `OC1(c2ccc(-c3ccnc4[nH]cc(F)c34)cc2)CCNCC1`, the IC50 was 17.1 µM (LATS1; target engagement in cells, BRET).
The IC50 of `C=CCc1ccccc1OCC(O)CNC(C)C` (stereo not shown) is reported as 7.7 µM (SLC18A2; transporter uptake, inhibitor).
`Nc1ccc(S(=O)(=O)c2ccc(N)cc2)cc1` gave an IC50 of 15 µM (CA2; enzyme activity, inhibitor, absorbance; pH 7.4).
`OC1CCN(c2ccc(/C=N/NC(=S)Nc3ccc(Cl)cc3)cc2)CC1` gave an IC50 of 0.378 µM (CA2; enzyme activity, inhibitor, absorbance).
With `Clc1ccc2c(c1)C(N1CCNCC1)=Nc1ccccc1O2` the IC50 was 8.5 µM (SLC18A2; transporter uptake, inhibitor).
`CCCCCCNc1c2c([nH]c(=O)c1C(=O)OCC)CCC2` gave an IC50 of > 100 µM (gag-pol reverse transcriptase; enzyme activity, inhibitor).
For `OC1(c2ccc(-c3ccnc4[nH]cc(F)c34)cc2)CCNC1` (stereo not shown), the IC50 was 0.011 µM (LATS1; enzyme activity, inhibitor, radiometric).
`CN(C/C=C/C#CC(C)(C)C)Cc1cccc2ccccc12` has an IC50 of 30.3 µM (CA1; enzyme activity, inhibitor, absorbance; pH 7.4).
The IC50 of `C=CCn1c(=O)c2cnc(Nc3ccc(N4CCN(C)CC4)cc3)nc2n1-c1ccc2c(n1)[C@@](O)(CC)CC2` is reported as 10 µM (CYP2C19; enzyme activity, inhibitor).
